These results are taken from BindingDB's records for doi:10.1016/j.bmcl.2018.12.060 (Yanbian University College of Pharmacy, 2019).

This assay has as its target Hypoxia-inducible factor 1-alpha (Homo sapiens, UniProt Q16665). Nature of the assay: Inhibition of HIF1alpha transcriptional activity in human Hep3B cells after 24 hrs in hypoxic condition by HRE-dual luciferase reporter gene assay. The essentials:
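Hep3B cells transiently co-transfected with pGL3-HRE-luciferase and pRL-CMV, after 24 h incubated under hypoxia with or without compound; luciferase activity measured after 24 h, ursolic acid as positive control; mean ± SD of three independent experiments.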
(A reporter such as luciferase makes a cellular process visible.)

As a reminder, the IC50 is the midpoint of a concentration-inhibition curve.

Hypoxia-inducible factor 1-alpha, sequence (Q16665 whole entry): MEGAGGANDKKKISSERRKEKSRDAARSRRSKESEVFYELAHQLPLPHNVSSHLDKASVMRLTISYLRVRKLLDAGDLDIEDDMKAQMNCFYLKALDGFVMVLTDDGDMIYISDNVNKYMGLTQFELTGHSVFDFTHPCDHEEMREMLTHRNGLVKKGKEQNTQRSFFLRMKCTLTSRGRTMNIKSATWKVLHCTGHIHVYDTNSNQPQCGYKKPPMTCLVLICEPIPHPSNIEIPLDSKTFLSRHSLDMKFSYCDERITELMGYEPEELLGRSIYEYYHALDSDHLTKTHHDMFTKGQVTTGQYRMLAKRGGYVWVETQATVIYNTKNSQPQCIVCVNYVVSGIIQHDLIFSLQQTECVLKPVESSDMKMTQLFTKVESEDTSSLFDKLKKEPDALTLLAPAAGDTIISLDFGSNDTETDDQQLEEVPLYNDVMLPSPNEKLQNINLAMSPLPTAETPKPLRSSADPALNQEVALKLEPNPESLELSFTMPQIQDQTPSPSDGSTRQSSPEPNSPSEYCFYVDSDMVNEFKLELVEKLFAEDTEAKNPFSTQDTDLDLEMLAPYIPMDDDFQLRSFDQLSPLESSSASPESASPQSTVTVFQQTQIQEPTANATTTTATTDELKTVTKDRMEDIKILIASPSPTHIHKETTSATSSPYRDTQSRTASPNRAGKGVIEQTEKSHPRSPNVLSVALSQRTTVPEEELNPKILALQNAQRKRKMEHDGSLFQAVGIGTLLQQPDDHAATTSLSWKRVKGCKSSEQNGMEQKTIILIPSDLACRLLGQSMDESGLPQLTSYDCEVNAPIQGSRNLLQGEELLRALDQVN

In turn, `C[C@H]1[C@H](C)CC[C@]2(C(=O)OCc3c(Cl)cccc3Cl)CC[C@]3(C)C(=CC[C@@H]4[C@@]5(C)CC/C(=N\NC(=N)N)C(C)(C)[C@@H]5CC[C@]43C)[C@H]12` yielded an IC50 of 13.3 µM. For the compound `C[C@H]1[C@H](C)CC[C@]2(C(=O)O)CC[C@]3(C)C(=CC[C@@H]4[C@@]5(C)CC(=C\c6ccccc6Br)/C(=N\NC(=N)N)C(C)(C)[C@@H]5CC[C@]43C)[C@H]12`, the IC50 is > 100 µM. As to `C[C@H]1[C@H](C)CC[C@]2(C(=O)O)CC[C@]3(C)C(=CC[C@@H]4[C@@]5(C)CC/C(=N\NC(=N)N)C(C)(C)[C@@H]5CC[C@]43C)[C@H]12`, the 50% inhibitory concentration (IC50) was > 100 µM. Take `C[C@H]1[C@H](C)CC[C@]2(C(=O)O)CC[C@]3(C)C(=CC[C@@H]4[C@@]5(C)CC/C(=N\NC(N)=S)C(C)(C)[C@@H]5CC[C@]43C)[C@H]12`: it took 88.8 µM to reach half-maximal inhibition (IC50).

Consider `COC(=O)[C@]12CC[C@@H](C)[C@H](C)[C@H]1C1=CC[C@@H]3[C@@]4(C)CC/C(=N\NC(=N)N)C(C)(C)[C@@H]4CC[C@@]3(C)[C@]1(C)CC2`, for which the IC50 turned out to be 6.7 µM. In the case of `CCOC(=O)[C@]12CC[C@@H](C)[C@H](C)[C@H]1C1=CC[C@@H]3[C@@]4(C)CC/C(=N\NC(=N)N)C(C)(C)[C@@H]4CC[C@@]3(C)[C@]1(C)CC2` it was > 100 µM. `C[C@H]1[C@H](C)CC[C@]2(C(=O)OCc3cccc(Cl)c3)CC[C@]3(C)C(=CC[C@@H]4[C@@]5(C)CC/C(=N\NC(=N)N)C(C)(C)[C@@H]5CC[C@]43C)[C@H]12` gave a half-maximal inhibitory concentration (IC50) of 30.3 µM. This counts as double-digit micromolar. In turn, `Cc1ccc(COC(=O)[C@]23CC[C@@H](C)[C@H](C)[C@H]2C2=CC[C@@H]4[C@@]5(C)CC/C(=N\NC(=N)N)C(C)(C)[C@@H]5CC[C@@]4(C)[C@]2(C)CC3)cc1` had an IC50 of 10.3 µM. In the case of `C[C@H]1[C@H](C)CC[C@]2(C(=O)O)CC[C@]3(C)C(=CC[C@@H]4[C@@]5(C)CC(=C\c6ccccc6Cl)/C(=N\NC(=N)N)C(C)(C)[C@@H]5CC[C@]43C)[C@H]12` it was > 100 µM; in that of `C[C@H]1[C@H](C)CC[C@]2(C(=O)O)CC[C@]3(C)C(=CC[C@@H]4[C@@]5(C)CC(=C\c6cccc(Cl)c6)/C(=N\NC(=N)N)C(C)(C)[C@@H]5CC[C@]43C)[C@H]12`, > 100 µM. In the case of `C[C@H]1[C@H](C)CC[C@]2(C(=O)O)CC[C@]3(C)C(=CC[C@@H]4[C@@]5(C)CC(=C\c6ccc(F)cc6)/C(=N\NC(=N)N)C(C)(C)[C@@H]5CC[C@]43C)[C@H]12` it was > 100 µM. Turning to `C[C@H]1[C@H](C)CC[C@]2(C(=O)O)CC[C@]3(C)C(=CC[C@@H]4[C@@]5(C)CC(=C\c6cccc(Br)c6)/C(=N\NC(=N)N)C(C)(C)[C@@H]5CC[C@]43C)[C@H]12`, inhibition was half-maximal at 75.4 µM (IC50). The figure for `C[C@H]1[C@H](C)CC[C@]2(C(=O)O)CC[C@]3(C)C(=CC[C@@H]4[C@@]5(C)CC(=C\c6c(Cl)cccc6Cl)/C(=N\NC(=N)N)C(C)(C)[C@@H]5CC[C@]43C)[C@H]12` is > 100 µM; for `Cc1ccc(/C=C2\C[C@]3(C)[C@H]4CC=C5[C@@H]6[C@@H](C)[C@H](C)CC[C@]6(C(=O)O)CC[C@@]5(C)[C@]4(C)CC[C@H]3C(C)(C)\C2=N\NC(=N)N)cc1` it is > 100 µM. Take `C[C@H]1[C@H](C)CC[C@]2(C(=O)O)CC[C@]3(C)C(=CC[C@@H]4[C@@]5(C)CC(=C\c6ccco6)/C(=N\NC(=N)N)C(C)(C)[C@@H]5CC[C@]43C)[C@H]12`: the IC50 was > 100 µM. Compound `C[C@H]1[C@H](C)CC[C@]2(C(=O)O)CC[C@]3(C)C(=CC[C@@H]4[C@@]5(C)CC(=C\c6cccs6)/C(=N\NC(=N)N)C(C)(C)[C@@H]5CC[C@]43C)[C@H]12` gave an IC50 of 22.8 µM. That is a double-digit micromolar value.

As for `CCCCCOC(=O)[C@]12CC[C@@H](C)[C@H](C)[C@H]1C1=CC[C@@H]3[C@@]4(C)CC/C(=N\NC(=N)N)C(C)(C)[C@@H]4CC[C@@]3(C)[C@]1(C)CC2`, the IC50 was > 100 µM. On to `C[C@H]1[C@H](C)CC[C@]2(C(=O)O)CC[C@]3(C)C(=CC[C@@H]4[C@@]5(C)CC(=C\c6ccccc6)/C(=N\NC(=N)N)C(C)(C)[C@@H]5CC[C@]43C)[C@H]12`, for which inhibition was half-maximal at 37.8 µM (IC50). This counts as double-digit micromolar. On to `C[C@H]1[C@H](C)CC[C@]2(C(=O)O)CC[C@]3(C)C(=CC[C@@H]4[C@@]5(C)CC(=C\c6cccc7ccccc67)/C(=N\NC(=N)N)C(C)(C)[C@@H]5CC[C@]43C)[C@H]12`, for which the half-maximal inhibitory concentration (IC50) was > 100 µM. In the case of `C[C@H]1[C@H](C)CC[C@]2(C(=O)OCc3ccc(Cl)cc3)CC[C@]3(C)C(=CC[C@@H]4[C@@]5(C)CC/C(=N\NC(=N)N)C(C)(C)[C@@H]5CC[C@]43C)[C@H]12` it was 21.1 µM; in that of `C[C@H]1[C@H](C)CC[C@]2(C(=O)O)CC[C@]3(C)C(=CC[C@@H]4[C@@]5(C)CC(=C\c6ccc(Cl)cc6Cl)/C(=N\NC(=N)N)C(C)(C)[C@@H]5CC[C@]43C)[C@H]12`, 90.4 µM; in that of `C[C@H]1[C@H](C)CC[C@]2(C(=O)O)CC[C@]3(C)C(=CC[C@@H]4[C@@]5(C)CC/C(=N\NC(N)=O)C(C)(C)[C@@H]5CC[C@]43C)[C@H]12`, 13.3 µM.

As to `C[C@H]1[C@H](C)CC[C@]2(C(=O)OCc3ccc(Cl)cc3Cl)CC[C@]3(C)C(=CC[C@@H]4[C@@]5(C)CC/C(=N\NC(=N)N)C(C)(C)[C@@H]5CC[C@]43C)[C@H]12`, the concentration for half-maximal inhibition (IC50) amounted to 40.5 µM. With `C[C@H]1[C@H](C)CC[C@]2(C(=O)O)CC[C@]3(C)C(=CC[C@@H]4[C@@]5(C)CC(=C\c6cccc(F)c6)/C(=N\NC(=N)N)C(C)(C)[C@@H]5CC[C@]43C)[C@H]12`, the IC50 was > 100 µM.

Take `C[C@H]1[C@H](C)CC[C@]2(C(=O)O)CC[C@]3(C)C(=CC[C@@H]4[C@@]5(C)CC(=C\c6ccc([N+](=O)[O-])cc6)/C(=N\NC(=N)N)C(C)(C)[C@@H]5CC[C@]43C)[C@H]12`: the IC50 was > 100 µM. `C[C@H]1[C@H](C)CC[C@]2(C(=O)O)CC[C@]3(C)C(=CC[C@@H]4[C@@]5(C)CC(=C\c6ccccc6F)/C(=N\NC(=N)N)C(C)(C)[C@@H]5CC[C@]43C)[C@H]12`: the half-maximal inhibitory concentration (IC50) was > 100 µM. The figure for `C[C@H]1[C@H](C)CC[C@]2(C(=O)O)CC[C@]3(C)C(=CC[C@@H]4[C@@]5(C)CC[C@H](O)C(C)(C)[C@@H]5CC[C@]43C)[C@H]12` [3beta-hydroxyurs-12-en-28-oic acid] is > 100 µM.
